Measured values from ChEMBL document CHEMBL4145558, “Structure-Activity Relationship Study on Odoamide: Insights into the Bioactivities of Aurilide-Family Hybrid Peptide-Polyketides” (ACS Med Chem Lett, 2018).

What was measured:
[1] = system: A549; experiment: Cytotoxicity against human A549 cells assessed as inhibition of cell growth after 72 hrs by MTS assay; assay type: functional, cell-based; settings: A549, 72 h
In short: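 A549 cells exposed to each peptide for 72 h; growth read by MTS assay. IC50 taken as the concentration giving 50% growth inhibition, n = 3.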

[2] = Permeability of the compound in pH 7.4 phosphate buffer solution after 4 hrs by LC-MS/MS based PAMPA assay; assay type: ADME; settings: read-out: permeability
In short: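 PAMPA run at pH 7.4, under the in vitro bioassay conditions.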

[3] = Protein binding in 10% fetal bovine serum at 1 uM after 4 hrs in presence of cell culture medium by rapid equilibrium dialysis based LC-MS/MS analysis; assay type: ADME, cell-free, Bos taurus; settings: cattle, 10% fetal bovine serum in cell culture medium; read-out: PB (converted)
In short: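 Peptides tested in cell culture medium supplemented with 10% (v/v) fetal bovine serum. The ratio of unbound peptide was determined.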

Structure (SMILES)	IC50 [1]	Papp at 4 h [2]	fraction unbound at 4 h, 1 µM [3]
CCC[C@H](C)[C@H]1OC(=O)[C@H](C)N(C)C(=O)[C@H]([C@@H](C)CC)NC(=O)CN(C)C(=O)[C@@H](Cc2ccccc2)N(C)C(=O)[C@H](C)NC(=O)[C@@H]([C@@H](C)CC)OC(=O)/C(C)=C/C=C/[C@@H]1C	28 nM	–	–
CCC[C@H](C)[C@H]1OC(=O)[C@H](C)N(C)C(=O)[C@@H]([C@@H](C)CC)NC(=O)CN(C)C(=O)[C@@H](Cc2ccccc2)N(C)C(=O)[C@H](C)NC(=O)[C@@H]([C@@H](C)CC)OC(=O)/C(C)=C/C[C@H](O)[C@@H]1C	645 nM	–	–
CCC[C@H](C)[C@@H](O)[C@@H](C)[C@@H]1C/C=C(\C)C(=O)O[C@H]([C@@H](C)CC)C(=O)N[C@@H](C)C(=O)N(C)[C@H](Cc2ccccc2)C(=O)N(C)CC(=O)N[C@@H]([C@@H](C)CC)C(=O)N(C)[C@@H](C)C(=O)O1	4.5 nM	–	–
CCC[C@H](C)[C@H]1OC(=O)[C@H](C)N(C)C(=O)[C@H]([C@@H](C)CC)NC(=O)CNC(=O)[C@@H](Cc2ccccc2)N(C)C(=O)[C@H](C)NC(=O)[C@@H]([C@@H](C)CC)OC(=O)/C(C)=C/C[C@H](O)[C@@H]1C	31 nM	> 1 ×10⁻⁶ cm/s	–
CCC[C@H](C)[C@H]1OC(=O)[C@@H](C)N(C)C(=O)[C@H]([C@@H](C)CC)NC(=O)CN(C)C(=O)[C@@H](Cc2ccccc2)N(C)C(=O)[C@H](C)NC(=O)[C@@H]([C@@H](C)CC)OC(=O)/C(C)=C/C[C@H](O)[C@@H]1C	1.9 nM	> 1 ×10⁻⁶ cm/s	0.145
CCC[C@H](C)[C@H]1OC(=O)[C@H](C)N(C)C(=O)[C@H]([C@@H](C)CC)NC(=O)CCN(C)C(=O)[C@@H](Cc2ccccc2)N(C)C(=O)[C@H](C)NC(=O)[C@@H]([C@@H](C)CC)OC(=O)/C(C)=C/C[C@H](O)[C@@H]1C	74 nM	> 1 ×10⁻⁶ cm/s	–
CCC[C@H](C)[C@H]1OC(=O)[C@H](C)N(C)C(=O)[C@H]([C@@H](C)CC)NC(=O)CN(C)C(=O)[C@H](Cc2ccccc2)N(C)C(=O)[C@H](C)NC(=O)[C@@H]([C@@H](C)CC)OC(=O)/C(C)=C/C[C@H](O)[C@@H]1C	48 nM	–	–
CCC[C@H](C)[C@H]1OC(=O)[C@H](C)N(C)C(=O)[C@H]([C@@H](C)CC)NC(=O)CN(C)C(=O)[C@@H](Cc2ccccc2)N(C)C(=O)[C@H](C)NC(=O)[C@@H]([C@@H](C)CC)OC(=O)/C(C)=C/C[C@H](O)[C@@H]1C	4.2 nM	> 1 ×10⁻⁶ cm/s	0.241
CCC[C@H](C)[C@H]1OC(=O)[C@H](C)N(C)C(=O)[C@H]([C@@H](C)CC)NC(=O)CN(C)C(=O)[C@@H](Cc2ccccc2)NC(=O)[C@H](C)NC(=O)[C@@H]([C@@H](C)CC)OC(=O)/C(C)=C/C[C@H](O)[C@@H]1C	5.4 nM	–	–
CCC[C@H](C)[C@H]1OC(=O)[C@H](C)N(C)C(=O)[C@H]([C@@H](C)CC)NC(=O)CN(C)C(=O)[C@@H](Cc2ccccc2)N(C)C(=O)[C@H](C)NC(=O)[C@@H]([C@@H](C)CC)OC(=O)/C(C)=C/C[C@H](OC)[C@@H]1C	4.3 nM	> 1 ×10⁻⁶ cm/s	0.028
CCC[C@H](C)[C@H]1OC(=O)[C@H](C)N(C)C(=O)[C@H]([C@@H](C)CC)NC(=O)CN(C)C(=O)[C@@H](Cc2ccccc2)N(C)C(=O)[C@@H](C)NC(=O)[C@@H]([C@@H](C)CC)OC(=O)/C(C)=C/C[C@H](O)[C@@H]1C	1550 nM	> 1 ×10⁻⁶ cm/s	–
